A selection: hits, their analogues and other compounds. The true share with any hit is near 1.6%.
Arrestin-AP2 inh: human beta-arrestin and AP2 interaction inhibition | FITC-arrestin peptide / GST-AP2 beads, flow cytometry; AP2 beta2 appendage carries R879A mutation | 340,000 compounds, 0.31% hits | inhibition, % at 10 µM | AID 504490;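 active = inhibition above a set limit, near 3 SD of compounds lacking own fluorescence, cut at about 54% in these data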;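 note: plate controls were DMSO wells for no effect and 5 µM unlabelled arrestin peptide for full effect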
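Measured by: flow cytometry, FL1 (488/535 nm); Material: AP2 appendage R879A on GSH beads; Evaluation: percent response; Timing: pre-incubation 12 min, peptide binding 1 h, room temperature; Also added: 50 nM FITC-arrestin peptide; Medium: PBS with 0.05% Tween 20 and 0.1% BSA.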
DSG3 Ab inh: inhibitors of pemphigus antibody binding to human desmoglein-3. binding (percent of control), % at 10 µM. 310,000 compounds, 0.48% hits. DSG3-coupled beads, scFv-anti-DSG3-GFP binding, flow cytometry; hits give low values. P32926;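 active = binding more than 3 SD below its plate's average and above zero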;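 note: hits lower antibody fragment binding to DSG3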
LANA-H2B inh: blocks KSHV LANA binding to histone H2A/H2B; inhibition, % (test concentration not listed); Q9QR71; cell-free LANA-H2A/H2B peptide, fluorescence polarization; 320,000 compounds, 0.6% hits; in the data active = inhibition mostly above about 10%, no sharp cut-off; inactive = mostly below about 6.7%
T cell modulator: T cell immune modulation candidate; 2C CD8+ T cell-vesicle binding, flow cytometry; hits give low values; response (vesicle binding), % at 7 µM; 330,000 compounds, 0.068% hits; AID 2052;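 active = response, share of CD8 T cells binding vesicles, and their 90th percentile fluorescence all below set limits, cut at about 80% in these data, passing the limit was not always enough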;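 note: values below 100% mean blocked vesicle binding to the CD8+ T cells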
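Test system: purified 2C TCR transgenic mouse naive CD8+ T cells. Probe or stimulus: QL9-peptide-loaded Drosophila micro-vesicles bearing Ld, ICAM-1 and B7-1. Incubation: binding step 1.5 h, 37 °C, antibody labelling 20 min, ice. Measured by: flow cytometry of vesicle-bound cells.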
GASC-1 inh: blocks human GASC-1 demethylase activity; GST-JMJD2C(1-420) H3K9me3 demethylation, DELFIA europium; inhibition, % at 2.35 µM; AID 2099; 330,000 compounds, 0.069% hits;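 active = more than half of a compound's replicate wells show inhibition beyond 50%, single wells judged on their own value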;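 note: signal counts dimethyl H3K9 product captured on neutravidin plate; 0% = median of DMSO wells and 100% = 0.3 times that DMSO median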
HDAC3 inhib: blocks human histone deacetylase 3 | O15379 | inhibition, % at 8.3 µM | AID 2718 | 320,000 compounds, 0.15% hits | recombinant HDAC3, fluorogenic peptide/trypsin coupled, fluorescence; in the data active = inhibition above about 26%, passing the limit was not always enough
Target sequence (O15379 whole entry, looked up): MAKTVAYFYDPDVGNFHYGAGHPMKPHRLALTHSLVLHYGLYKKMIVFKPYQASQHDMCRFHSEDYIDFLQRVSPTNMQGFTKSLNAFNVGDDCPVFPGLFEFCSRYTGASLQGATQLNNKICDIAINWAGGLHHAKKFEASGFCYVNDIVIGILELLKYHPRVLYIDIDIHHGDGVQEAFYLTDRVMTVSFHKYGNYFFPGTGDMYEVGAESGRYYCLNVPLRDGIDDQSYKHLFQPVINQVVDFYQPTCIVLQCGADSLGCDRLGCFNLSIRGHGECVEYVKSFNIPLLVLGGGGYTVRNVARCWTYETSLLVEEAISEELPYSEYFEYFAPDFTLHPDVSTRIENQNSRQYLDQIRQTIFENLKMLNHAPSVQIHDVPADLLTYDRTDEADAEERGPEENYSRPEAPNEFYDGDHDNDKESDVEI
* hit, by the source's call.

For N#CCc1nn(-c2ccccc2)c2ncnc(N)c12 the results were Arrestin-AP2 inh -4.8, DSG3 Ab inh 99.6, LANA-H2B inh 0.3, T cell modulator 99.7, GASC-1 inh 1.9 and HDAC3 inhib 0.3.
For C=CCn1c(O)c2ccc(C(=O)N=NC(=O)c3ccc(F)cc3)cc2c1O the results were Arrestin-AP2 inh 5.5, DSG3 Ab inh 93.1, LANA-H2B inh 1.2, T cell modulator 257.6, GASC-1 inh -7.4 and HDAC3 inhib -1.7.
Screening COc1ccccc1C(=O)Nc1nnc(C)s1 returned Arrestin-AP2 inh -6.5, DSG3 Ab inh 103.1, LANA-H2B inh -4.1, T cell modulator 883.2, GASC-1 inh -5.7 and HDAC3 inhib 13.0.
`O=C1Nc2ccccc2C1=Nc1ccccc1-c1ccccc1` gave Arrestin-AP2 inh -11.6 and DSG3 Ab inh 96.9.
For COc1ccc(C(Sc2ccccc2)c2ccccc2)cc1OC (stereo not drawn) the results were Arrestin-AP2 inh -3.0, DSG3 Ab inh 102.9, LANA-H2B inh 12.0*, T cell modulator 389.8, GASC-1 inh 1.9 and HDAC3 inhib 5.0.
Screening CCn1cc(C(=O)O)c(=O)c2cnc(N3CCN(C(=S)NC(=O)c4ccccc4)CC3)nc21 returned Arrestin-AP2 inh -0.1, DSG3 Ab inh 101.9, LANA-H2B inh 13.8*, T cell modulator 295.5, GASC-1 inh 19.5 and HDAC3 inhib -0.8.
Screening O=C(O)c1ccc(NC(=S)NC(=O)c2ccc(-c3ccccc3)cc2)cc1 returned Arrestin-AP2 inh -13.2, DSG3 Ab inh 30.7*, LANA-H2B inh -7.1, T cell modulator 225.5, GASC-1 inh 55.1 and HDAC3 inhib -6.3.
For Nc1c(S(=O)(=O)c2ccccc2)cnc2c(-c3ccc(F)cc3)cnn12 the results were Arrestin-AP2 inh 15.7, DSG3 Ab inh -18.2*, LANA-H2B inh 1.6, T cell modulator 298.3, GASC-1 inh 7.0 and HDAC3 inhib 3.0.
Screening O=C(c1ccc2c(c1)OCO2)C1CCCN(Cc2ccc(OC(F)F)cc2)C1 (stereo not drawn) returned Arrestin-AP2 inh 5.3, DSG3 Ab inh 110.0, LANA-H2B inh -4.3, T cell modulator 601.4, GASC-1 inh 3.6 and HDAC3 inhib 0.0.
CC(=O)c1nn(-c2ccccc2)cc1C(=O)c1ccc(C)cc1 was read as Arrestin-AP2 inh 0.6, DSG3 Ab inh 102.5, LANA-H2B inh 5.7, T cell modulator 748.5, GASC-1 inh -3.7 and HDAC3 inhib 6.3.
For CCCC[C@@H]1C=C(C(=O)O)[C@H](c2ccc(Cl)cc2)N1S(=O)(=O)c1ccc(C)cc1 the results were Arrestin-AP2 inh 0.5, DSG3 Ab inh 105.8, LANA-H2B inh 84.4*, T cell modulator 242.0, GASC-1 inh -0.7 and HDAC3 inhib 3.3.
Screening O=C(Nc1ccccc1O)c1ccc(C(=O)c2ccccc2)o1 returned Arrestin-AP2 inh -1.7, DSG3 Ab inh 101.8, LANA-H2B inh 3.0, T cell modulator 163.1, GASC-1 inh 8.6 and HDAC3 inhib 48.1*.
Screening O=C1c2ccccc2C(=O)c2c(NCc3cccnc3)cccc21 returned Arrestin-AP2 inh 5.5, DSG3 Ab inh 104.3, LANA-H2B inh -3.5, T cell modulator 246.0, GASC-1 inh -21.2 and HDAC3 inhib 1.4.
Screening O=C(CCC1CCCC1)NNC(=O)c1ccc(F)cc1 returned Arrestin-AP2 inh 4.9, DSG3 Ab inh 103.4, LANA-H2B inh 49.6*, T cell modulator 599.3, GASC-1 inh -6.0 and HDAC3 inhib -4.8.
`CC(C)NC(=O)Nc1ccc2c(c1)C(=O)N([C@H](C)CO)C[C@H](C)[C@@H](CN(C)Cc1ccc(C(F)(F)F)cc1)OCCCC[C@H](C)O2` gave DSG3 Ab inh 94.4.
For CC(C)NC(=O)Nc1ccc2c(c1)C(=O)N([C@H](C)CO)C[C@H](C)[C@@H](CN(C)C(=O)Nc1ccc(C(F)(F)F)cc1)O2 the results were Arrestin-AP2 inh -3.0, DSG3 Ab inh 99.5, LANA-H2B inh active, T cell modulator 244.4, GASC-1 inh 1.7 and HDAC3 inhib 9.0.
For CCCn1nnc(NC(=S)NC(=O)c2ccccc2OC)n1 the results were Arrestin-AP2 inh -6.4, LANA-H2B inh -3.2, T cell modulator 196.4, GASC-1 inh 3.2 and HDAC3 inhib 0.8.
